Assay results: ChEMBL document CHEMBL1125612, “Synthesis and biological activity of D3-trishomocubyl-4-amines” (J Med Chem, 1991)

Tests used:
Mus musculus [1] = species on record: Mus musculus; test: Anticataleptic activity for reversing the reserpine-induced catalepsy in mice.; type: functional
In short: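 Male CD-1 mice fasted 18 h, given reserpine 5 mg/kg i.p. 4 h before oral compound (1% tragacanth, 10 mL/kg; 100, 30, 10 mg/kg; groups of five).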

[2] = Acute toxicity in mice (24 hours).; type: organism-based; details: mouse, in vivo
Mus musculus [3] = test: Anti-oxotremorine activity (anticholinergic property) and reduction of tremor in mice at a dose of 30 mg/kg.; type: functional
In short: (§1)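 Male CD-1 mice, food-deprived 18 h, with water ad libitum except during observation. Groups of 10 received oral treatment in 1% tragacanth at 10 mL/kg. Test agents were dosed at 100, 30 or 10 mg/kg; the reference standard or vehicle was given instead where used. Oxotremorine 0.4 mg/kg i.p. followed 30 min later. Tremor and salivation were each scored 0-3 at 10, 20 and 30 min, reported as mean score ± SEM.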

Mus musculus [4] = test: Anti-oxotremorine activity (anticholinergic property) and reduction of salivation in mice at a dose of 30 mg/kg.; type: functional; in short: as §1
Mus musculus [5] = test: Anti-oxotremorine activity (anticholinergic property) and reduction of tremor in mice at a dose of 10 mg/kg.; type: functional
In short: (§2)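 Male CD-1 mice, food withheld 18 h, water ad libitum except during observation. Compound in 1% tragacanth given orally (10 mL/kg) to groups of 10 at 100, 30 or 10 mg/kg. Oxotremorine 0.4 mg/kg i.p. 30 min later. Salivation and tremor each scored 0-3 at 10, 20 and 30 min after oxotremorine. Mean score ±SEM.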

Mus musculus [6] = test: Anti-oxotremorine activity (anticholinergic property) and reduction of salivation in mice at a dose of 10 mg/kg.; type: functional; in short: as §2
Mus musculus [7] = test: Anti-oxotremorine activity (anticholinergic property) and reduction of salivation in mice at a dose of 100 mg/kg.; type: functional; in short: as §2
Mus musculus [8] = test: Anti-oxotremorine activity (anticholinergic property) and reduction of tremor in mice at a dose of 100 mg/kg.; type: functional; in short: as §2
Mus musculus [9] = test: Anti-oxotremorine activity (anticholinergic property) and reduction of salivation in mice at a dose of 3 mg/kg.; type: functional
Mus musculus [10] = test: Anti-oxotremorine activity (anticholinergic property) and reduction of tremor in mice at a dose of 3 mg/kg.; type: functional

SMILES | ED50 (Mus musculus [1]) | LD50 at 24 h [2] | Mean score (Mus musculus [3]) | Mean score (Mus musculus [4]) | Mean score (Mus musculus [5]) | Mean score (Mus musculus [6]) | Mean score (Mus musculus [7]) | Mean score (Mus musculus [8]) | Mean score (Mus musculus [9]) | Mean score (Mus musculus [10])
CC12C3CC4C5C[C@H]([C@H](C53)[C@@H]1NCCc1ccccc1)[C@@H]42 (stereo not given in full) | 150 mg/kg | > 1000 mg/kg | 1.3 | 1.3 |  |  |  |  |  | 
CC12C3CC4C5C[C@H]([C@H](C53)[C@@H]1NCc1ccccc1)[C@@H]42 (stereo not given in full) | 34 mg/kg | > 1000 mg/kg | 1.5 | 1.5 |  |  |  |  |  | 
N[C@H]1[C@H]2C3C4C[C@H]2[C@H]2C4CC3C21c1ccccc1 (stereo not given in full) | 16 mg/kg | 681 mg/kg | 1.6 | 1.2 |  |  |  |  |  | 
CCN[C@H]1[C@H]2C3C4C[C@H]2[C@H]2C4CC3C21c1ccccc1 (stereo not given in full) | 14 mg/kg | 261 mg/kg |  |  | 1.3 | 1 |  |  |  | 
CCCCN[C@H]1[C@H]2C3C4C[C@H]2[C@H]2C4CC3C21C (stereo not given in full) | 15 mg/kg | 150 mg/kg |  |  | 1.2 | 1.2 |  |  |  | 
NC12CC3CC(CC(C3)C1)C2 [AMANTADINE] | 17 mg/kg |  |  |  |  |  | 1.1 | 1.7 |  | 
CN1[C@@H]2CC[C@H]1C[C@@H](OC(=O)C(CO)c1ccccc1)C2 (stereo not given in full) [ATROPINE] |  |  |  |  |  |  |  |  | 0 | 0.5
